What follows are compounds tested against T1, Prostaglandin G/H synthase 1 (Ovis aries) (UniProt P05979) (assay: Inhibition of sheep COX1 assessed as PGE2 level at 50 uM by ELISA).
T1 sequence (whole entry): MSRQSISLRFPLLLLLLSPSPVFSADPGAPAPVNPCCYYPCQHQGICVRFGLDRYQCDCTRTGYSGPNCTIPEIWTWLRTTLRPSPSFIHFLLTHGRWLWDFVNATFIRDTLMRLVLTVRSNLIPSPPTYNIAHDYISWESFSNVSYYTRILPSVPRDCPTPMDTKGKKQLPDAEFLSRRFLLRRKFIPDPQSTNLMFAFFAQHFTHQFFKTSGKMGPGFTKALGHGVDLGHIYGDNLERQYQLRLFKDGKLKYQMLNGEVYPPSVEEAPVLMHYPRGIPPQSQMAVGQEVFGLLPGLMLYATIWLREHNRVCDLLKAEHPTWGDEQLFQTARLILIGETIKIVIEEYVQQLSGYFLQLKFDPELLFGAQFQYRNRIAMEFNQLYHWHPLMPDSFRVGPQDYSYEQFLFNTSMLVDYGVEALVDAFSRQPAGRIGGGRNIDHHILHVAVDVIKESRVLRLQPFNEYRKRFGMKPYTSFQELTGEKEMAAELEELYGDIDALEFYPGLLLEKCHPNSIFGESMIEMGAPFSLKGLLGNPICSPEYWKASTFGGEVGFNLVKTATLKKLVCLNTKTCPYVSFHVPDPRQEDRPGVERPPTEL
Summary of the method: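 Ovine COX-1 preincubated 10 min at 37 °C in 100 mM Tris-HCl pH 8.0 with 1 µM heme. Compounds in DMSO, diluted in 100 mM potassium phosphate pH 7.4. Arachidonic acid added to 100 uM final; stopped after 2 min with 1 M HCl. PGE2 measured by competitive ELISA with AChE tracer and Ellman's reagent at 412 nm against a PGE2 standard curve. Expressed as % of solvent control; duplicate, two independent experiments.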

SMILES | inhibition
Cc1ccc(/C=N\NC(=O)Cn2nc(Cc3ccccc3)c3onc(C)c3c2=O)cc1 | 62.1%
Cc1noc2c(Cc3ccccc3)nn(CC(=O)N/N=C\c3cccc([N+](=O)[O-])c3)c(=O)c12 | 39.6%
Cc1noc2c(Cc3ccccc3)nn(CC(=O)N/N=C\c3cccc(Br)c3)c(=O)c12 | 42.9%
COc1ccc2c(c1)c(CC(=O)O)c(C)n2C(=O)c1ccc(Cl)cc1 | 78%
Cc1noc2c(Cc3ccccc3)nn(CC(=O)N/N=C\c3cccc(F)c3)c(=O)c12 | 83%
Cc1noc2c(Cc3ccccc3)nn(CC(=O)N/N=C\c3ccc(F)cc3)c(=O)c12 | 54%
Cc1noc2c(Cc3ccccc3)nn(CC(=O)N/N=C\c3cccc(Cl)c3)c(=O)c12 | 36.3%
COc1ccc(/C=N\NC(=O)Cn2nc(Cc3ccccc3)c3onc(C)c3c2=O)cc1 | 46.3%
Cc1noc2c(Cc3ccccc3)nn(CC(=O)N/N=C\c3ccc(Cl)cc3)c(=O)c12 | 39.6%
Cc1noc2c(Cc3ccccc3)nn(CC(=O)N/N=C\c3ccc(C(F)(F)F)cc3)c(=O)c12 | 64%
Cc1noc2c(Cc3ccccc3)nn(CC(=O)N/N=C\c3ccc(Br)cc3)c(=O)c12 | 50.6%
Cc1noc2c(Cc3ccccc3)nn(CC(=O)N/N=C\c3ccc([N+](=O)[O-])cc3)c(=O)c12 | 40.7%
Cc1noc2c(Cc3ccccc3)nn(CC(=O)N/N=C\c3cccc(C(F)(F)F)c3)c(=O)c12 | 47.1%
Cc1cccc(/C=N\NC(=O)Cn2nc(Cc3ccccc3)c3onc(C)c3c2=O)c1 | 61%

Further lines, results first:

inhibition | SMILES
52.8% | Cc1noc2c(Cc3ccccc3)nn(CC(=O)N/N=C\c3ccccc3Cl)c(=O)c12
51% | Cc1noc2c(Cc3ccccc3)nn(CC(=O)N/N=C\c3ccccc3C(F)(F)F)c(=O)c12
65% | COc1ccccc1/C=N\NC(=O)Cn1nc(Cc2ccccc2)c2onc(C)c2c1=O
59% | Cc1noc2c(Cc3ccccc3)nn(CC(=O)N/N=C\c3ccccc3[N+](=O)[O-])c(=O)c12
46.9% | Cc1ccccc1/C=N\NC(=O)Cn1nc(Cc2ccccc2)c2onc(C)c2c1=O
52.8% | Cc1noc2c(Cc3ccccc3)nn(CC(=O)N/N=C\c3ccccc3Br)c(=O)c12
55.2% | COc1cccc(/C=N\NC(=O)Cn2nc(Cc3ccccc3)c3onc(C)c3c2=O)c1
50.6% | Cc1noc2c(Cc3ccccc3)nn(CC(=O)N/N=C\c3ccccc3)c(=O)c12
41.8% | Cc1noc2c(Cc3ccccc3)nn(CC(=O)N/N=C\c3ccccc3F)c(=O)c12

Source: ChEMBL document CHEMBL1165885, “Synthesis and cyclooxygenase inhibitory activities of some N-acylhydrazone derivatives of isoxazolo[4,5-d]pyridazin-4(5H)-ones” (Eur J Med Chem, 2010)
